Experimental data taken from ChEMBL document CHEMBL1122969, “Spiro[4.5] and spiro[4.6] carboxylic acids: cyclic analogues of valproic acid. Synthesis and anticonvulsant evaluation” (J Med Chem, 1985).

Tests used:
[1] = system: Mus musculus; test: Phase II qualification against administered subcutaneously was reported.; format: functional; conditions: sc
How it was run: (§1)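 Mice were used. scMet ED50 and rotorod TD50 came from groups of 6–12 mice dosed over a range until at least three points fell within 10–90% protection or minimal neurotoxicity. Both were read at the time of peak effect, 0.5 h. ED50, TD50 and 95% confidence intervals were obtained from a plot by the Litchfield–Wilcoxon method. PI = TD50/ED50.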

[2] = system: Mus musculus; test: Phase V qualification against antipicrotoxin activity administered subcutaneously at 3.2 mg/kg; format: functional; conditions: sc, route subcutaneous
[3] = system: Mus musculus; test: Anticonvulsant activity against Maximal electroshock seizure at dose 300 mg/kg at 0.5 hr; toxic; format: ADME, organism-based; design: dose 300 mg/kg; conditions: in vivo
How it was run: (§2)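 Phase I mouse screen. Compound was suspended in 30% polyethylene glycol 400 and given by intraperitoneal injection at 30, 100, 300 or 600 mg/kg. Testing was at 30 min and 4 h (maximal electroshock or subcutaneous pentylenetetrazol), with rotorod toxicity scored alongside. Scored as animals protected/tested; toxicity was flagged at the 0.5 h or 4 h check.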

[4] = system: Mus musculus; test: Anticonvulsant activity against Maximal electroshock seizure at dose 300 mg/kg at 4 hr; format: functional; how it was run: as §2
[5] = system: Mus musculus; test: Anticonvulsant activity against Maximal electroshock seizure at dose 600 mg/kg at 4 hr; format: functional; how it was run: as §2
[6] = system: Mus musculus; test: Anticonvulsant activity against Subcutaneous pentylenetetrazole test at dose 300 mg/kg at 0.5 hr; format: functional; how it was run: as §2
[7] = system: Mus musculus; test: Anticonvulsant activity against Subcutaneous pentylenetetrazole test at dose 300 mg/kg at 4 hr; format: functional; how it was run: as §2
[8] = system: Mus musculus; test: Anticonvulsant activity against Subcutaneous pentylenetetrazole test at dose 600 mg/kg at 0.5 hr; format: functional; how it was run: as §2
[9] = system: Mus musculus; test: Anticonvulsant activity against Subcutaneous pentylenetetrazole test at dose 600 mg/kg at 4 hr; format: functional; how it was run: as §2
[10] = system: Mus musculus; test: Anticonvulsant activity against neurologic toxicity test at dose 300 mg/kg at 0.5 hr; format: organism-based; design: dose 300 mg/kg; conditions: in vivo
How it was run: (§3)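 Mice got the compound as a suspension in 30% polyethylene glycol 400 by ip injection (30, 100, 300, 600 mg/kg) 30 min or 4 h before the rotorod neurological toxicity test. The value is the number of animals showing toxicity over the number tested.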

[11] = system: Mus musculus; test: Anticonvulsant activity against neurologic toxicity test at dose 300 mg/kg at 4 hr; format: organism-based; design: dose 300 mg/kg; conditions: in vivo; how it was run: as §3
[12] = system: Mus musculus; test: Anticonvulsant activity against neurologic toxicity test at dose 600 mg/kg at 0.5 hr; format: organism-based; design: dose 600 mg/kg; conditions: in vivo; how it was run: as §3
[13] = system: Mus musculus; test: Anticonvulsant activity against neurologic toxicity test at dose 600 mg/kg at 4 hr; format: organism-based; design: dose 600 mg/kg; conditions: in vivo; how it was run: as §3
[14] = system: Mus musculus; test: Anticonvulsant activity against Bicucullin (3.75 mg/kg) induced clonic seizure at dose 150 mg/kg subcutaneously at pretreatment time of 15 min.; format: functional; conditions: route subcutaneous
How it was run: (§4)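 CF1 mice (Sprague–Dawley) were given the compound sc in 30% polyethylene glycol 400, with vehicle-injected controls. After the stated pretreatment interval, at the time of peak effect, bicuculline 3.75 mg/kg was injected sc; this dose gives clonic and tonic seizures and death in all controls. Clonic seizure = at least one 5-s clonic spasm episode. Tonic seizure = hindlimb flexion then extension. Scored as mice protected/tested plus mean ± SD onset, minutes.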

[15] = system: Mus musculus; test: Anticonvulsant activity against Bicucullin (3.75 mg/kg) induced clonic seizure at dose 150 mg/kg subcutaneously at pretreatment time of 30 min.; format: functional; conditions: route subcutaneous; how it was run: as §4
[16] = system: Mus musculus; test: Anticonvulsant activity against Bicucullin (3.75 mg/kg) induced death at dose 150 mg/kg subcutaneously at pretreatment time of 15 min.; format: ADME, organism-based; design: dose 150 mg/kg, route subcutaneous; conditions: in vivo, sc
[17] = system: Mus musculus; test: Anticonvulsant activity against Bicucullin (3.75 mg/kg) induced death at dose 150 mg/kg subcutaneously at pretreatment time of 30 min.; format: ADME, organism-based; design: dose 150 mg/kg, route subcutaneous; conditions: in vivo, sc
[18] = system: Mus musculus; test: Anticonvulsant activity against Bicucullin (3.75 mg/kg) induced tonic seizure at dose 150 mg/kg subcutaneously at pretreatment time of 15 min.; format: functional; conditions: route subcutaneous; how it was run: as §4
[19] = Phase II qualification against neurotoxicity administered subcutaneously was reported.; format: toxicity, organism-based; conditions: mouse, in vivo, sc; how it was run: as §1
[20] = Phase V qualification against neurotoxicity administered subcutaneously at a dose (3.2 mg/kg) was reported.; format: toxicity, organism-based; conditions: mouse, in vivo, sc
[21] = system: Mus musculus; test: Anticonvulsant activity against picrotoxin (4.0 mg/kg) induced clonic seizures at 180 mg/kg subcutaneous dose 15 min pretreatment; format: functional
[22] = Protective index is the ratio of TD50 to that of ED50; format: ADME; conditions: read-out: Protective index; how it was run: as §1
[23] = system: Mus musculus; test: Anticonvulsant activity against Maximal electroshock seizure at dose 600 mg/kg at 0.5 hr; format: functional; how it was run: as §2
[24] = system: Mus musculus; test: Anticonvulsant activity against Bicucullin (3.75 mg/kg) induced tonic seizure at dose 150 mg/kg subcutaneously at pretreatment time of 30 min.; format: functional; conditions: route subcutaneous; how it was run: as §4
[25] = system: Mus musculus; test: Anticonvulsant activity against Maximal electroshock seizure at dose 300 mg/kg at 0.5 hr; format: functional; how it was run: as §2
[26] = system: Mus musculus; test: Anticonvulsant activity against Bicucullin (3.75 mg/kg) induced clonic seizure at dose 360 mg/kg subcutaneously at pretreatment time of 15 min.; format: functional; conditions: route subcutaneous; how it was run: as §4
[27] = system: Mus musculus; test: Anticonvulsant activity against Bicucullin (3.75 mg/kg) induced clonic seizure at dose 400 mg/kg subcutaneously at pretreatment time of 15 min.; format: functional; conditions: route subcutaneous; how it was run: as §4
[28] = system: Mus musculus; test: Anticonvulsant activity against Bicucullin (3.75 mg/kg) induced death at dose 400 mg/kg subcutaneously at pretreatment time of 15 min.; format: ADME, organism-based; design: dose 400 mg/kg, route subcutaneous; conditions: in vivo, sc
[29] = system: Mus musculus; test: Anticonvulsant activity against Bicucullin (3.75 mg/kg) induced tonic seizure at dose 360 mg/kg subcutaneously at pretreatment time of 15 min.; format: functional; conditions: route subcutaneous; how it was run: as §4
[30] = system: Mus musculus; test: Anticonvulsant activity against Bicucullin (3.75 mg/kg) induced tonic seizure at dose 400 mg/kg subcutaneously at pretreatment time of 15 min.; format: functional; conditions: route subcutaneous; how it was run: as §4
[31] = system: Mus musculus; test: Anticonvulsant activity against picrotoxin (4.0 mg/kg) induced clonic seizures at 400 mg/kg subcutaneous dose 15 min pretreatment; format: functional
[32] = species on record: Mus musculus; test: animal or person; conditions: sc
[33] = system: Mus musculus; test: Anticonvulsant activity against Maximal electroshock seizure at dose 300 mg/kg at 4 hr; toxic; format: ADME, organism-based; design: dose 300 mg/kg; conditions: in vivo; how it was run: as §2
[34] = system: Mus musculus; test: Anticonvulsant activity against Bicucullin (3.75 mg/kg) induced clonic seizure at dose 300 mg/kg subcutaneously at pretreatment time of 30 min.; format: functional; conditions: route subcutaneous; how it was run: as §4
[35] = system: Mus musculus; test: Anticonvulsant activity against Bicucullin (3.75 mg/kg) induced death at dose 300 mg/kg subcutaneously at pretreatment time of 30 min.; format: ADME, organism-based; design: dose 300 mg/kg, route subcutaneous; conditions: in vivo, sc
[36] = system: Mus musculus; test: Anticonvulsant activity against Bicucullin (3.75 mg/kg) induced tonic seizure at dose 300 mg/kg subcutaneously at pretreatment time of 30 min.; format: functional; conditions: route subcutaneous; how it was run: as §4
[37] = system: Mus musculus; test: Anticonvulsant activity against Bicucullin (3.75 mg/kg) induced clonic seizure at dose 200 mg/kg subcutaneously at pretreatment time of 30 min.; format: functional; conditions: route subcutaneous; how it was run: as §4
[38] = system: Mus musculus; test: Anticonvulsant activity against Bicucullin (3.75 mg/kg) induced death at dose 200 mg/kg subcutaneously at pretreatment time of 30 min.; format: ADME, organism-based; design: dose 200 mg/kg, route subcutaneous; conditions: in vivo, sc
[39] = system: Mus musculus; test: Anticonvulsant activity against Bicucullin (3.75 mg/kg) induced tonic seizure at dose 200 mg/kg subcutaneously at pretreatment time of 15 min.; format: functional; conditions: route subcutaneous, in the assay text read “pretreatment time of 30 min” for “pretreatment time of 15 min”; how it was run: as §4

Structure (SMILES)	No. protected/tested [3]	No. protected/tested [4]	No. protected/tested [5]	No. protected/tested [6]	No. protected/tested [7]	No. protected/tested [8]	No. protected/tested [9]	No. toxicity/tested [10]	No. toxicity/tested [11]	No. toxicity/tested [12]	No. toxicity/tested [13]	No. protected/tested [23]	No. protected/tested [25]	also measured
O=C(O)C1CCC2(CCCCCC2)C1 (stereo unspecified)	1	0	0	1	0	1	1	1	0	4	1	0	–	ED50 [1]: 83 mg/kg; ED50 [2]: 167 mg/kg; Average onset [14]: 7 min; Average onset [15]: 8 min; Average onset [16]: 10 min; Average onset [17]: 14 min; Average onset [18]: 10 min; TD50 [19]: 193 mg/kg; TD50 [20]: 193 mg/kg; Average onset [21]: 21 min; selectivity ratio [22]: 2.3; Average onset [24]: 13 min
O=C(O)C1(C(=O)O)CCC2(CCCCC2)C1	–	0	0	0	0	1	0	0	0	0	2	0	0	–
CCCC(CCC)C(=O)O [VALPROIC ACID]	–	–	–	–	–	–	–	–	–	–	–	–	–	ED50 [2]: 387 mg/kg; Average onset [26]: 9 min; Average onset [27]: 15 min; Average onset [28]: 18 min; Average onset [29]: 11 min; Average onset [30]: 17 min; Average onset [31]: 16 min; ED50 [32]: 149 mg/kg
O=C([O-])C1CCC2(CCCCCC2)C1.[Na+] (stereo unspecified)	–	0	0	0	0	1	0	0	0	4	2	0	0	–
O=C(O)CC1CCC2(CCCCCC2)C1 (stereo unspecified)	1	–	0	1	0	1	1	3	0	4	0	1	–	No. protected/tested [33]: 0
O=C(O)C1(C(=O)O)CCC2(CCCCCC2)C1	–	–	0	1	0	1	0	0	0	3	2	0	0	ED50 [1]: 194 mg/kg; No. protected/tested [33]: 0; Average onset [34]: 9 min; Average onset [35]: 13 min; Average onset [36]: 12 min; TD50 [19]: 275 mg/kg; selectivity ratio [22]: 1.4
O=C(O)C1CCC2(CCCCC2)C1 (stereo unspecified)	1	0	0	1	0	1	0	3	0	4	0	0	–	Average onset [37]: 8 min; Average onset [38]: 12 min; Average onset [39]: 11 min
